The values below come from ChEMBL document CHEMBL3734686, “Synthesis, Photophysical Properties, and Biological Evaluation of trans-Bisthioglycosylated Tetrakis(fluorophenyl)chlorin for Photodynamic Therapy” (J Med Chem, 2015).

In general, EC50 refers to the concentration at which the effect is half-maximal.

Data set [1] in a line: Ratio of drug level in tumor to skin in iv dosed BDXI rat implanted with rat LSBD1 cells after 24 hrs. The class given is ADME, organism-based. As to conditions: in vivo.
Data set [2] concerns HeLa. Description: Drug uptake in human HeLa cells at 0.1 uM after 24 hrs by spectrophotometrical analysis. The class given is ADME, cell-based. The method, boiled down:
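HeLa cells (2.5 × 10^6/well) in DMEM with 10% FCS, preincubated 24 h at 37°C; photosensitizer added to 0.1 µM final (1% DMSO) for 24 h, two wells each. Cells washed twice with PBS, lysed in DMSO, Soret-band absorbance read against DMSO calibration; mean of three replicate experiments.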

Data set [3] relates to HeLa. Put plainly: Dark cytotoxicity against human HeLa cells at 0.5 uM assessed as cell survival preincubated for 24 hrs measured by WST-8 assay in absence of photoirradiation. The format is cell-based. A digest of the protocol: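 HeLa cells were seeded at 5 × 10^3 per well in DMEM with 10% FCS and grown for 24 h at 37°C. They were then exposed for 24 h to 0.5 µM photosensitizer (1% DMSO final), washed, and not irradiated. Viability was read 24 h later by WST-8 absorbance at 450 nm and expressed as percent of untreated wells.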
In general terms: Tetrazolium assays rely on reduction of a dye to a coloured formazan, in cell work by metabolically active cells.

Data set [4] can be described thus: Induction of reactive oxygen generation assessed as quantum yield of singlet oxygen generation in O2 saturated D2O containing 0.1% DMSO by spectrometry. The format is physicochemical. The method, boiled down:
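Photosensitizer in D2O with 0.1% DMSO, absorbance set to 0.4 at its excitation wavelength, oxygen-purged 1 min; singlet-oxygen luminescence recorded with NIR photomultiplier cooled to 193 K; TPPS as reference.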

A short description of data set [5]: Induction of reactive oxygen generation assessed as quantum yield of hydroxyl radical generation in O2 saturated PBS containing 1% DMSO under photoirradiation by spectrometry relative to control hematoporphyrin. The format is physicochemical. As to conditions: buffer. The method, boiled down: (§1)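 Photosensitizer (1.00 µM) with HPF (2.00 µM) in PBS containing 1% DMSO, oxygenated 1 min, irradiated with 100-W halogen lamp through λ>500 nm cutoff filter at 37°C; hematoporphyrin as reference.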

The test system of data set [6] is HeLa. Put plainly: Photocytotoxicity against human HeLa cells assessed as cell survival preincubated for 24 hrs followed by irradiation at 16 J/cm2 measured at 24 hrs by WST-8 assay. As to conditions: light or radiation study. The class given is functional, cell-based. A digest of the protocol: (§2)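 Cells (5 × 10^3/well) in DMEM with 10% FCS, 24 h at 37°C, 5% CO2; photosensitizer 1–50000 nM (1% DMSO final) for 24 h, washed, fresh medium. Irradiated with 100-W halogen lamp through λ>500 nm or λ>600 nm cutoff filter to 16 J·cm−2; WST-8 absorbance at 450 nm 24 h later, survival normalized to no-drug wells.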

A short description of data set [7]: Induction of reactive oxygen generation assessed as quantum yield of hydrogen peroxide generation in O2 saturated PBS containing 1% DMSO under photoirradiation by spectrometry relative to control hematoporphyrin. The class given is physicochemical. The settings on record: buffer. A digest of the protocol: as §1
The test system of data set [8] is 4T1. Description: Photocytotoxicity against mouse 4T1 cells assessed as cell survival preincubated for 24 hrs followed by irradiation at 16 J/cm2 measured at 24 hrs by WST-8 assay. The format is functional, cell-based. As to conditions: 4T1, light or radiation study. The method, boiled down:
as §2

Data set [9] in a line: Photocytotoxicity against rat RGK1 cells assessed as cell survival preincubated for 24 hrs followed by irradiation at 16 J/cm2 measured at 24 hrs by WST-8 assay. The class given is functional, cell-based. The settings on record: RGK1, light or radiation study. A digest of the protocol:
as §2

Data set [10] has as its system U-251. Put plainly: Photocytotoxicity against human U251 cells assessed as cell survival preincubated for 24 hrs followed by irradiation at 16 J/cm2 measured at 24 hrs by WST-8 assay. The format is functional, cell-based. As to conditions: U-251, light or radiation study. A digest of the protocol: as §2
The nature of data set [11]: Photocytotoxicity against human U87 cells assessed as cell survival preincubated for 24 hrs followed by irradiation at 16 J/cm2 measured at 24 hrs by WST-8 assay. The class given is functional, cell-based, U-87MG ATCC. As to conditions: U-87 MG, light or radiation study. The method, boiled down: as §2
The test system of data set [12] is T98G. Description: Photocytotoxicity against human T98G cells assessed as cell survival preincubated for 24 hrs followed by irradiation at 16 J/cm2 measured at 24 hrs by WST-8 assay. The settings on record: light or radiation study. The format is functional, cell-based. A digest of the protocol: as §2
Data set [13] can be described thus: Photocytotoxicity against mouse B16-F1 cells assessed as cell survival preincubated for 24 hrs followed by irradiation at 16 J/cm2 measured at 24 hrs by WST-8 assay. The settings on record: B16-F1, light or radiation study. The format is functional, cell-based. The method, boiled down:
as §2

Regarding `Oc1cccc(-c2c3nc(c(-c4cccc(O)c4)c4ccc([nH]4)c(-c4cccc(O)c4)c4nc(c(-c5cccc(O)c5)c5ccc2[nH]5)CC4)C=C3)c1` [TEMOPORFIN], the Ratio in [1] was found to be 3.

Consider `CN1CC2C3=N/C(=C(/c4c(F)c(F)c(S[C@@H]5O[C@H](CO)[C@@H](O)[C@H](O)[C@H]5O)c(F)c4F)C4=N/C(=C(/c5c(F)c(F)c(S[C@@H]6O[C@H](CO)[C@@H](O)[C@H](O)[C@H]6O)c(F)c5F)c5ccc([nH]5)/C(c5c(F)c(F)c(S[C@@H]6O[C@H](CO)[C@@H](O)[C@H](O)[C@H]6O)c(F)c5F)=C5/C=CC(=N5)C3c3c(F)c(F)c(S[C@@H]5O[C@H](CO)[C@@H](O)[C@H](O)[C@H]5O)c(F)c3F)C=C4)C2C1` (stereo partly drawn), for which the Drug uptake result in data set [2] was “Active”. Besides, the Activity result is “Non-toxic” in [3] and 0.17 in data set [4]. Further, the Ratio in data set [5] is 1.1; in data set [7], 1.7. For the same molecule, the EC50 in [6] came to 50 nM.

Regarding `OC[C@H]1O[C@@H](Oc2ccc(/C3=C4\C=CC(=N4)C(c4ccc(O[C@@H]5O[C@H](CO)[C@@H](O)[C@H](O)[C@H]5O)cc4)C4=N/C(=C(/c5ccc(O[C@@H]6O[C@H](CO)[C@@H](O)[C@H](O)[C@H]6O)cc5)c5ccc([nH]5)/C(c5ccc(O[C@@H]6O[C@H](CO)[C@@H](O)[C@H](O)[C@H]6O)cc5)=C5/C=CC3=N5)C=C4)cc2)[C@H](O)[C@@H](O)[C@@H]1O` (stereo partly drawn), in [6], the EC50 came out at 5000 nM.

For the molecule `CC1=C(CCC(=O)O)c2cc3[nH]c(cc4nc(cc5[nH]c(cc1n2)c(C)c5C(C)O)C(C)=C4C(C)O)c(C)c3CCC(=O)O` (stereo not drawn) [HEMATOPORPHYRIN], the Ratio in data set [5] and in data set [7] was 1 throughout.

For `O=S(=O)(O)c1ccc(-c2c3nc(c(-c4ccc(S(=O)(=O)O)cc4)c4ccc([nH]4)c(-c4ccc(S(=O)(=O)O)cc4)c4nc(c(-c5ccc(S(=O)(=O)O)cc5)c5ccc2[nH]5)C=C4)C=C3)cc1`, the Activity in data set [4] was 0.72.

For the molecule `OC[C@H]1O[C@@H](Sc2c(F)c(F)c(/C3=C4\C=CC(=N4)C(c4c(F)c(F)c(F)c(F)c4F)C4=N/C(=C(/c5c(F)c(F)c(S[C@@H]6O[C@H](CO)[C@@H](O)[C@H](O)[C@H]6O)c(F)c5F)c5ccc([nH]5)/C(c5c(F)c(F)c(F)c(F)c5F)=C5/C=CC3=N5)C=C4)c(F)c2F)[C@H](O)[C@@H](O)[C@@H]1O` (stereo partly drawn), the Drug uptake entry in [2] is given as “Active”. Also, the EC50 in data set [8], in data set [9], in data set [10], in data set [6], in data set [11] and in data set [12] was 10 nM in each case. For the same molecule, the EC50 in data set [13] was 1 nM. Further, the Activity result in data set [3] is recorded as “Non-toxic”; in data set [4] it was 0.16. Also, the Ratio in [5] was 7.7; in [7], 0.8.
